Measured values taken from ChEMBL document CHEMBL1125777, “Nonpeptidic angiotensin II antagonists: synthesis and in vitro activity of a series of novel naphthalene and tetrahydronaphthalene derivatives” (J Med Chem, 1991).

Legend:
Oryctolagus cuniculus = species: Oryctolagus cuniculus; assay: Inhibition of all induced contractions of rabbit aortic rings; assay type: functional; conditions: Aorta
Summary of the method: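 Thoracic aorta rings (2-3 mm) from male Chinchilla rabbits (2-2.5 kg), 2 g resting tension, modified Krebs-Henseleit, 37 °C, 95% O2/5% CO2, equilibrated ≥1 h. Isometric contraction to 10 nM angiotensin II every 20 min. After two control responses, graded compound concentrations (3-4 per ring) applied 5 min before each challenge. DMSO vehicle controls.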

[1] = molecular target: T1, Type-1 angiotensin II receptor B (Rattus norvegicus, UniProt P29089); assay: Binding affinity against angiotensin II receptor in rat smooth muscle cell preparations
T1 sequence (P29089 whole entry): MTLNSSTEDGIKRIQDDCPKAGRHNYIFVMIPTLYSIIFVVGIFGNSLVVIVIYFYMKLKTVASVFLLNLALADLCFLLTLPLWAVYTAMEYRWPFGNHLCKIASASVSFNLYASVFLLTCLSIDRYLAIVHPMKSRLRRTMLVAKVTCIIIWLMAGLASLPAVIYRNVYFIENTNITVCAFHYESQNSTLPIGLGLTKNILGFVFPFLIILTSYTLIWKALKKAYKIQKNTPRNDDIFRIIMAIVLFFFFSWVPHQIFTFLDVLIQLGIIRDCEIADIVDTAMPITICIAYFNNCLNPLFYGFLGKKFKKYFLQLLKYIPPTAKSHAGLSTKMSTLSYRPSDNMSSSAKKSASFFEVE
Summary of the method: (§1)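 Membranes from cultured rat aortic smooth muscle cells (passages 5-20, DMEM with 15% FCS). Bound/free separated by filtration, filter radioactivity counted. Nonspecific binding defined with 1 μM unlabeled AII. IC50 from four-parameter logistic fit. Duplicate tests.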

[2] = molecular target: T1, Type-1 angiotensin II receptor B; assay: Binding affinity against Angiotensin II receptor in rat smooth muscle cell preparations
Summary of the method: as §1, with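 “FCS). 20-60 μg protein incubated 60 min at 25 or 30 °C with radiotracer (150 pM) and varying unlabeled competitor concentrations.” for “FCS).”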

SMILES | IC50 (Oryctolagus cuniculus) [µM] | IC50 [1] [µM] | IC50 [2] [µM]
CCCCc1nc(CO)c(Cl)n1Cc1ccc2c(c1)CCC(C(=O)O)C2 (stereo not given) | 0.3 | 1.1 | 
CCCCc1nc(CO)c(Cl)n1Cc1ccc2c(c1)CCC(C)(C(=O)O)C2 (stereo not given) | 2.7 | 2.8 | 
CCCCc1nc(CO)c(Cl)n1Cc1ccc2c(c1)CCC(c1nnn[nH]1)C2 (stereo not given) | 0.56 |  | 
CCCCc1nc(Cl)c(CO)n1Cc1ccc2ccc(-c3nn[nH]n3)cc2c1 |  |  | 20
CCCCc1nc(Cl)c(CO)n1Cc1ccc2c(c1)CCC(C(=O)O)C2 (stereo not given) | 1.2 | 8.9 | 
CCCCc1nc(Cl)c(CO)n1Cc1ccc2c(c1)CCC(c1nnn[nH]1)C2 (stereo not given) | 1.9 | 5.4 | 
CCCCc1nc(Cl)c(CO)n1Cc1ccc2c(c1)CCC(C)(C(=O)O)C2 (stereo not given) | 2.2 |  | 
CCCCc1nc(Cl)c(CO)n1Cc1cccc2c(-c3nn[nH]n3)cccc12 | 0.7 | 1.1 | 
CCCCc1nc(Cl)c(CO)n1Cc1cccc2cc(-c3nnn[nH]3)ccc12 | 2.6 | 4.1 | 
CCCCc1nc(Cl)c(CO)n1Cc1ccc2cc(-c3nn[nH]n3)ccc2c1 | 1.6 | 0.6 | 
CCCCc1nc(CO)c(Cl)n1Cc1ccc2cc(-c3nnn[nH]3)ccc2c1 | 0.12 |  | 0.2
CCCCc1nc(Cl)c(CO)n1Cc1ccc(-c2ccccc2-c2nnn[nH]2)cc1 [LOSARTAN] | 0.024 |  | 
